Test results reported in ChEMBL document CHEMBL2384952, “Synthesis, antifungal and cytotoxic activities of 2-aryl-3-((piperidin-1-yl)ethyl)thiazolidinones” (Eur J Med Chem, 2013).
Converted amounts (≈) assume the structure as drawn.

Columns and labels:
Rhodotorula [1] = test: Antifungal activity against Rhodotorula species after 48 hrs by CLSI M27A3 broth microdilution method; type: functional
How it was run: (§1)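 Yeasts were kept on Sabouraud dextrose agar and subcultured at 35 °C for at least 2 days. They were suspended in saline to McFarland 0.5 and diluted in RPMI. Ten successive dilutions were made from a 1.6 mg/mL DMSO stock per CLSI broth microdilution, then incubated at 37 °C for 48 h. Growth was read visually against a growth-control well, and MIC is the lowest concentration inhibiting growth.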

Vero [2] = test: Cytotoxicity against African green monkey Vero cells at 12.3 ug/mL by neutral red dye uptake assay relative to control; type: cell-based; conditions: chlorocebus sabaeus
How it was run: (§2)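 Vero cells (over 99% viable by trypan blue exclusion) were exposed to serial compound dilutions in E-MEM, with fresh E-MEM as negative control, for 72 h at 37 °C, 5% CO2. Cells were then given 3.3 mg/L neutral red for 2 h, and the dye was extracted with 50% ethanol/1% acetic acid. A540 was read, and viability was calculated as treated/control absorbance × 100.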

Candida parapsilosis = test: Antifungal activity against Candida parapsilosis after 48 hrs by CLSI M27A3 broth microdilution method; type: functional; conditions: Lodderomyces parapsilosis; how it was run: as §1
Papiliotrema laurentii = test: Antifungal activity against Cryptococcus laurentii after 48 hrs by CLSI M27A3 broth microdilution method; type: functional; how it was run: as §1
Trichosporon asahii = test: Antifungal activity against Trichosporon asahii after 48 hrs by CLSI M27A3 broth microdilution method; type: functional; how it was run: as §1
Rhodotorula [3] = test: Ratio of fluconazole MFC to compound MFC for Rhodotorula species; type: functional
Vero [4] = test: Cytotoxicity against African green monkey Vero cells at 1575 ug/mL by neutral red dye uptake assay relative to control; type: cell-based; conditions: chlorocebus sabaeus; how it was run: as §2
[5] = test system: Meyerozyma guilliermondii; test: Antifungal activity against Candida guilliermondii after 48 hrs by CLSI M27A3 broth microdilution method; type: functional; how it was run: as §1
Vero [6] = test: Cytotoxicity against African green monkey Vero cells at 787 ug/mL by neutral red dye uptake assay relative to control; type: cell-based; conditions: chlorocebus sabaeus; how it was run: as §2
Vero [7] = test: Cytotoxicity against African green monkey Vero cells at 3150 ug/mL by neutral red dye uptake assay relative to control; type: cell-based; conditions: chlorocebus sabaeus; how it was run: as §2
Vero [8] = test: Cytotoxicity against African green monkey Vero cells at 197 ug/mL by neutral red dye uptake assay relative to control; type: cell-based; conditions: chlorocebus sabaeus; how it was run: as §2
Vero [9] = test: Cytotoxicity against African green monkey Vero cells at 394 ug/mL by neutral red dye uptake assay relative to control; type: cell-based; conditions: chlorocebus sabaeus; how it was run: as §2
Vero [10] = test: Cytotoxicity against African green monkey Vero cells at 25 ug/mL by neutral red dye uptake assay relative to control; type: cell-based; conditions: chlorocebus sabaeus; how it was run: as §2
Vero [11] = test: Cytotoxicity against African green monkey Vero cells at 98 ug/mL by neutral red dye uptake assay relative to control; type: cell-based; conditions: chlorocebus sabaeus; how it was run: as §2
Candida albicans = test: Antifungal activity against Candida albicans after 48 hrs by CLSI M27A3 broth microdilution method; type: functional; how it was run: as §1
Rhodotorula [12] = test: Ratio of fluconazole MIC to compound MIC for Rhodotorula species; type: functional
Geotrichum = test: Antifungal activity against Geotrichum species after 48 hrs by CLSI M27A3 broth microdilution method; type: functional; how it was run: as §1
Vero [13] = test: Cytotoxicity against African green monkey Vero cells at 49 ug/mL by neutral red dye uptake assay relative to control; type: cell-based; conditions: chlorocebus sabaeus; how it was run: as §2

O=C1CSC(c2cccc([N+](=O)[O-])c2)N1CCN1CCCCC1 (stereo not given)
MFC (Rhodotorula [1]): 16.5 µg/mL (≈ 49.2 µM)
MIC (Rhodotorula [1]): 16.5 µg/mL (≈ 49.2 µM)
Cell viability (Vero [2]): 100%
MFC (Candida parapsilosis): 100 µg/mL (≈ 298 µM)
MIC (Candida parapsilosis): 100 µg/mL (≈ 298 µM)
MFC (Papiliotrema laurentii): 100 µg/mL (≈ 298 µM)
MIC (Papiliotrema laurentii): 100 µg/mL (≈ 298 µM)
MFC (Trichosporon asahii): > 400 µg/mL
MIC (Trichosporon asahii): > 400 µg/mL
Ratio (Rhodotorula [3]): 1.6
Cell viability (Vero [4]): 7%
MFC [5]: 100 µg/mL (≈ 298 µM)
MIC [5]: 100 µg/mL (≈ 298 µM)
Cell viability (Vero [6]): 15%
Cell viability (Vero [7]): 2%
Cell viability (Vero [8]): 75%
Cell viability (Vero [9]): 60%
Cell viability (Vero [10]): 100%
Cell viability (Vero [11]): 94%
MFC (Candida albicans): 50 µg/mL (≈ 149 µM)
MIC (Candida albicans): 50 µg/mL (≈ 149 µM)
Ratio (Rhodotorula [12]): 1.6
MFC (Geotrichum): 100 µg/mL (≈ 298 µM)
MIC (Geotrichum): 100 µg/mL (≈ 298 µM)
Cell viability (Vero [13]): 100%
